Experimental data as given in ChEMBL document CHEMBL4130355, “Development of a series of novel 4-anlinoquinazoline derivatives possessing quinazoline skeleton: Design, synthesis, EGFR kinase inhibitory efficacy, and evaluation of anticancer activities in vitro” (Eur J Med Chem, 2017).
Activity calls are given as the source filed them. The calls are words filed in the database; no cut-off is given here.

Assays:
HepG2 [1] = test: Induction of apoptosis in human HepG2 cells assessed as convoluted nuclei formation at 2.5 to 20 uM after 48 hrs by Hoechst 33342/propidium iodide double staining based laser scanning confocal microscopy; format: functional, cell-based
Summary of the method: (§1)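 HepG2 plated at 5.0 × 10^4 cells/well in DMEM with 10% FBS, 24 h at 37 °C, then treated 48 h (2.5–20 µM). After two ice-cold PBS washes, cells were stained with Hoechst 33342/PI mixed 1:1 for 30 min at 37 °C in the dark, washed three times, and imaged by laser scanning confocal microscopy at 200×.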

HepG2 [2] = test: Induction of apoptosis in human HepG2 cells assessed as chromatin condensation at 2.5 to 20 uM after 48 hrs by Hoechst 33342/propidium iodide double staining based laser scanning confocal microscopy; format: functional, cell-based; summary of the method: as §1
HepG2 [3] = test: Cell cycle arrest in human HepG2 assessed as accumulation at G0/G1 phase at 5 uM after 48 hrs by propidium iodide-staining based flow cytometry (reference value: 69.40%); format: functional
Summary of the method: (§2)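 HepG2 cells at 5.0 × 10^5/well were grown 24 h, then treated at 0, 2.5, 5.0 or 10.0 µM for 48 h alongside medium-only wells. Cells fixed in 70% ice-cold ethanol for ≥24 h, treated with RNase A at 37 °C for 30 min, then stained with propidium iodide for 30 min at 4 °C in the dark. DNA content read by flow cytometry. Average of at least three experiments.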

DU-145 = test: Antiproliferative activity against human DU145 cells after 72 hrs by MTT assay; format: functional, cell-based; conditions: DU-145, 72 h
HepG2 [4] = test: Induction of apoptosis in human HepG2 cells assessed as caspase-3 activity at 2.5 uM after 48 hrs by colorimetric assay relative to control; format: functional
Summary of the method: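 After 48 h treatment, HepG2 were rinsed in ice-cold PBS and lysed 1–1.5 h on ice in buffer with 1% DTT. Lysate was spun at 10,000×g for 1 min at 4 °C; supernatant protein was measured by Bradford. Supernatant was mixed with 2× reaction buffer (1% DTT) plus caspase-3 chromogenic peptide substrate, held 4 h at 37 °C, and read at 405 nm.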

HepG2 [5] = test: Induction of apoptosis in human HepG2 cells assessed as early apoptotic cells at 10 uM after 48 hrs by Annexin V-FITC/propidium iodide double staining-based flow cytometry (reference value: 8.7%); format: functional
A549 [6] = test: Antiproliferative activity against human A549 cells at 50 uM after 48 hrs by MTT assay relative to control; format: functional
Summary of the method: (§3)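 MTT assay in triplicate wells. Cells (2 × 10^3/well) were attached 24 h, then treated at 0.1, 1, 10, 50 or 100 µM for 24, 48 or 72 h. MTT added for 4 h, SDS solubilisation, absorbance at 570/650 nm. Inhibition = 1 − (OD treated − blank)/(OD control − blank). Reported as mean ± SD of three independent experiments.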

[7] = target: T1, Epidermal growth factor receptor (Homo sapiens, UniProt P00533); conditions: HEK293, at 0.1 µM
HepG2 [8] = test: Induction of apoptosis in human HepG2 cells assessed as intracellular free Ca2+ levels at 10 uM after 48 hrs by FL1 channel/FACS analysis (reference value: 14.2%); format: functional
Summary of the method: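 HepG2 seeded at 5.0 × 10^5 cells/mL, 24 h at 37 °C in 5% CO2, then treated 48 h (2.5–20 µM). Harvested cells were washed in ice-cold PBS and loaded with 4 µM Fluo-3/AM for 30 min. After trypsinizing, they were washed twice and resuspended in HEPES, and fluorescence was measured in the FL-1 channel by flow cytometry. Values are averages of at least three independent experiments.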

HepG2 [9] = test: Antiproliferative activity against human HepG2 cells at 100 uM after 72 hrs by MTT assay realtive to control; format: functional; summary of the method: as §3
HepG2 [10] = test: Antiproliferative activity against human HepG2 cells at 0.1 uM after 48 hrs by MTT assay realtive to control; format: functional; summary of the method: as §3
[11] = target: T1, Epidermal growth factor receptor; conditions: HEK293, at 0.01 µM
HepG2 [12] = test: Induction of apoptosis in human HepG2 cells after 48 hrs by AnnexinV-FITC/propidium iodide double staining-based flow cytometry; format: functional, cell-based
HepG2 [13] = test: Antiproliferative activity against human HepG2 cells at 10 uM after 24 hrs by MTT assay realtive to control; format: functional; summary of the method: as §3
A549 [14] = test: Antiproliferative activity against human A549 cells at 10 uM after 48 hrs by MTT assay relative to control; format: functional; summary of the method: as §3
HepG2 [15] = test: Antiproliferative activity against human HepG2 cells at 50 uM after 72 hrs by MTT assay realtive to control; format: functional; summary of the method: as §3
HepG2 [16] = test: Induction of apoptosis in human HepG2 cells assessed as early apoptotic cells at 5 uM after 48 hrs by Annexin V-FITC/propidium iodide double staining-based flow cytometry (reference value: 8.7%); format: functional
HepG2 [17] = test: Induction of mitochondrial membrane potential loss in human HepG2 cells assessed as mitochondrial membrane potential levels at 20 uM after 48 hrs by rhodamine-123 dye based FACS analysis (reference value: 90.4%); format: functional
HepG2 [18] = test: Induction of apoptosis in human HepG2 cells assessed as viable cells at 2.5 uM after 48 hrs by Annexin V-FITC/propidium iodide double staining-based flow cytometry (reference value: 86.4%); format: functional; conditions: HepG2, 48 h, read-out: Activity
HepG2 [19] = test: Cell cycle arrest in human HepG2 assessed as accumulation at G0/G1 phase at 2.5 uM after 48 hrs by propidium iodide-staining based flow cytometry (reference value: 69.40%); format: functional; summary of the method: as §2
[20] = Antiproliferative activity against human CCC-HPF1 cells after 72 hrs by MTT assay; format: ADME, cell-based; conditions: CCC-HPF-1, 72 h
[21] = target: T1, Epidermal growth factor receptor; conditions: HEK293, at 10 µM
HepG2 [22] = test: Induction of mitochondrial membrane potential loss in human HepG2 cells assessed as mitochondrial membrane potential levels at 5 uM after 48 hrs by rhodamine-123 dye based FACS analysis (reference value: 90.4%); format: functional
[23] = target: T1, Epidermal growth factor receptor; conditions: HEK293, at 1 pM
A549 [24] = test: Antiproliferative activity against human A549 cells at 0.1 uM after 24 hrs by MTT assay relative to control; format: functional; summary of the method: as §3
HepG2 [25] = test: Antiproliferative activity against human HepG2 cells at 0.1 uM after 24 hrs by MTT assay realtive to control; format: functional; summary of the method: as §3
HepG2 [26] = test: Induction of apoptosis in human HepG2 cells assessed as late apoptotic cells at 10 uM after 48 hrs by Annexin V-FITC/propidium iodide double staining-based flow cytometry (reference value: 4.3%); format: functional
A549 [27] = test: Antiproliferative activity against human A549 cells at 50 uM after 24 hrs by MTT assay relative to control; format: functional; summary of the method: as §3
HepG2 [28] = test: Cell cycle arrest in human HepG2 assessed as accumulation at G2/M phase at 10 uM after 48 hrs by propidium iodide-staining based flow cytometry (reference value: 9.13%); format: functional; summary of the method: as §2

T1 sequence (P00533 whole entry): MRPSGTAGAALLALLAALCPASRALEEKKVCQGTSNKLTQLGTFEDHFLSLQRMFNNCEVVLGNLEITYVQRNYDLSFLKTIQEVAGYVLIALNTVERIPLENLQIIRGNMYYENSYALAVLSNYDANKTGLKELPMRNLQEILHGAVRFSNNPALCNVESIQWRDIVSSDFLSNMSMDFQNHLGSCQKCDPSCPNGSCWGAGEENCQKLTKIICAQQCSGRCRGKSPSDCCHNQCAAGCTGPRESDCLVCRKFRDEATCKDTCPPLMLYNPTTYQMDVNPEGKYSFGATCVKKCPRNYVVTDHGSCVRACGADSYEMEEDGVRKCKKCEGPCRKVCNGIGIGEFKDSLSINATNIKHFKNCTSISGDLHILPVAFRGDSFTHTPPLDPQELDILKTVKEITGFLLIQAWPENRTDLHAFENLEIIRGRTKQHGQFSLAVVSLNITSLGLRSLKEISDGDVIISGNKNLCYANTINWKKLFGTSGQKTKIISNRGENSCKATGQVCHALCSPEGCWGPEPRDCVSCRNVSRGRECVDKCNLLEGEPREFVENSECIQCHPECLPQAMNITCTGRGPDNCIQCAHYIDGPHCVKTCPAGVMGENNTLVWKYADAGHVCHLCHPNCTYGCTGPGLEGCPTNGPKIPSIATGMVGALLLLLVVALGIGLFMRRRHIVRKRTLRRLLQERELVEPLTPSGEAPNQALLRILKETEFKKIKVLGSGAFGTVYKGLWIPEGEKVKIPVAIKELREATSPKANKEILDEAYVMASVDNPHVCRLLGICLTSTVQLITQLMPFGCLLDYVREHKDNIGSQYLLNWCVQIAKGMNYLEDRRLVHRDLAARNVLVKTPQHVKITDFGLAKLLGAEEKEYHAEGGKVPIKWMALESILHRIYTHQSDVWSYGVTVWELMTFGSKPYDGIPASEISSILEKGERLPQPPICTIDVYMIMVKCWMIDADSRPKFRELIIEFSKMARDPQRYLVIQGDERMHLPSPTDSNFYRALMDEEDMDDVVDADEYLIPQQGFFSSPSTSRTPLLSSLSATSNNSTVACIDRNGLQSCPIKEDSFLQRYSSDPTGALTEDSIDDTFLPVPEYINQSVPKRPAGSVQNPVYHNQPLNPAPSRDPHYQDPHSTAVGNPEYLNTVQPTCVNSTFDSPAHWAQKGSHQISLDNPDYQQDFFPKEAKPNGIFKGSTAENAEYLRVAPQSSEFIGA

With `COc1cc2c(Nc3ccc(C#N)cc3)ncnc2cc1OCCCN1CCC(c2ccccc2)CC1` the Activity (HepG2 [1]) was “Active”, the Activity (HepG2 [2]) was “Active” and the Activity (HepG2 [3]) was 65.53%. The IC50 (DU-145) was 6.79 µM, the Activity (HepG2 [4]) was 138% and the Activity (HepG2 [5]) was 98.6%. For the same compound, the Activity (A549 [6]) was 75.5%, the inhibition [7] was 73.1% and the Activity (HepG2 [8]) was 48.9%. The Activity (HepG2 [9]) was 101%, the Activity (HepG2 [10]) was 5.7% and the inhibition [11] was 61.8%. For the same compound, the Activity (HepG2 [12]) was “Dose-dependent effect”, the Activity (HepG2 [13]) was 63.5% and the Activity (A549 [14]) was 13.5%. It also gave an Activity (HepG2 [15]) of 96.5%, an Activity (HepG2 [16]) of 80.7% and an Activity (HepG2 [17]) of 55.9%. For the same compound, the viability at 2.5 µM (HepG2 [18]) was 47.5%, the Activity (HepG2 [19]) was 67.07% and the IC50 [20] was 28 µM. For the same compound, the inhibition [21] was 99.1%, the Activity (HepG2 [22]) was 87% and the inhibition [23] was 16%. It also gave an Activity (A549 [24]) of 0.8%, an Activity (HepG2 [25]) of 4.4% and an Activity (HepG2 [26]) of 0.1%. The Activity (A549 [27]) was 85.3% and the Activity (HepG2 [28]) was 9.57%.
